INS promoter act – TRM-6 insulin promoter activation; TRM-6 cells, insulin promoter eGFP reporter, imaging; plate-scaled: unstimulated 0, stimulated control 100; activation, % at 2 µM; 130,000 tested, 0.81% active; AID 1296;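 active = activation at 2 µM above a set limit, confirmed on inspection of the cell images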;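 also: share of cells whose green reporter signal exceeds an intensity cutoff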
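System: human fetal islet-derived TRM-6 cells with tamoxifen-inducible insulin promoter–eGFP reporter; input: seeding density of 1,000 cells per well; buffer or medium: Low-glucose (5.5 mM) medium with tamoxifen; incubation: compound exposure 48 h, 37 °C; measured by: high-content imaging of fixed cells with Hoechst nuclear stain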
Each line names hits and unclear results; the compound was inactive in the other large screens; [ ] = dose if it differs, or a comment. The sample as a whole holds a higher share of hits than the screen did.

Cc1ccccc1NC(=O)c1cccc(C(F)(F)F)c1	none
COc1ccc(C(=O)CSc2nnc(-c3cc(C)cc(C)c3)o2)cc1	none
CCCn1c(CN(C)Cc2ccccc2)nc2c1c(=O)n(C)c(=O)n2C	none
Cc1ccc(S(=O)(=O)NCC(c2cccnc2)N(C)C)cc1 (stereo not given)	none
COc1ccc(/C=C2\C(=O)NCC(=O)N2Cc2ccccc2)cc1	none
Fc1ccc(-c2cc(C(F)(F)F)nc(-n3cc(Cl)cn3)n2)cc1	none
Cc1ccc(CCNC(=O)C2CCN(c3nn4c(=O)cc(C)nc4s3)CC2)cc1	none
CC1=C(C(=O)Nc2cccnc2)C(c2cccnc2)n2ncnc2N1 (stereo not given)	none
CCOC(=O)CC(NC(=O)Cn1nnc(-c2ccccc2)n1)c1ccc(OC)cc1 (stereo not given)	none
Cc1cc(C)n2nc(CCc3ccccc3)nc2n1	none
C/C(=N\OCC(=O)N/N=C/c1ccccc1)c1cccs1	none
CCOC(=O)C1CCN(C(=O)C2CCCCC2)CC1	INS promoter act 561.5
Cc1ccc(Cn2nc(C)c(NC(=O)CCCn3nc(C)c([N+](=O)[O-])c3C)c2C)cc1	none
COc1cccc(NC(=S)N(CCCN2CCOCC2)C(C)c2cc3cccc(OC)c3o2)c1 (stereo not given)	INS promoter act 258.8
CCCOn1c(OCC(C)C)nc2ccccc2c1=O	none
N#C/C(=C/c1ccc(N2CCCCCC2)o1)c1cccc(F)c1	none
CCOC(=O)N1CCN=C1SCc1ccc(C(F)(F)F)cc1	none
O=C(Nc1ccc(Oc2ccc(S(=O)(=O)N3CCOCC3)cn2)cc1)c1ccco1	none
CCN1/C(=C/c2ccc3cccc(C)c3[n+]2CC)Sc2ccccc21	INS promoter act 233
CCC(C)(C)NC(=O)C(c1ccco1)N(C(=O)Cn1nnc2ccccc21)c1ccc2c(c1)OCO2 (stereo not given)	INS promoter act 83
OCC1(Cc2ccccc2)CCCN(Cc2cnn(-c3ccccc3)c2)C1 (stereo not given)	none
COc1cccc(NC(=S)N(CCc2c(C)[nH]c3ccc(C)cc23)Cc2cccs2)c1	none
O=C(OCc1nnc(-c2ccccc2)o1)C12CC3CC(CC(Br)(C3)C1)C2	none
COc1ccc(-c2onc3ccc(Cl)cc23)cc1OC	none
Cc1cc(N2CCCC2=O)cc(C)c1S(=O)(=O)NCCOc1ccc(C(C)(C)C)cc1	none
Cc1cccc(C(=O)NCC(=O)N2CC(=O)Nc3ccccc32)c1	none
COc1ccc(CNC(=O)CSCc2cnn(-c3ccccc3)c2-n2cccc2)cc1	none
Cc1ccc(NC(=O)C2CC(=O)N(c3ccc4c5c(cccc35)CC4)C2)cc1 (stereo not given)	none
Cc1ccc2nsnc2c1S(=O)(=O)NCc1ccc2c(c1)OCO2	none
COc1cccc(/C=N/NC(=O)CO/N=C(\C)c2cccs2)c1OC	INS promoter act 86
O=C(CSc1nnc(-c2ccco2)n1Cc1ccccc1)c1ccc(F)cc1	none
Cc1nn(-c2ccccc2)c(Cl)c1CN(C(=O)CCl)c1ccc(Cl)cc1	none
O=C(NCc1ccccc1)c1ccc(CN2CCOCC2)cc1	none
CCOc1ccc(-c2c(C(=O)N/N=C/c3ccc(OC)cc3)nnn2-c2nonc2N)cc1	none
CCOC(=O)CCCCC(=O)NC(CO)C(=O)NC (stereo not given)	none
COc1ccc(/C=C/C2=NN(Cc3ccccc3)C(=O)CC2)cc1	INS promoter act 387.8
COc1ccc(NC(=O)C2CCCN2S(=O)(=O)c2ccc(C)cc2)cc1 (stereo not given)	none
CCOc1ccccc1C1NC(=O)NC(C)=C1C(=O)OC1CCCC1C (stereo not given)	none
CC(=O)c1cccc(NC(=O)/C=C/c2ccc([N+](=O)[O-])s2)c1	INS promoter act 614
Cc1ccc2c(c1)C(=O)C(=O)N2CC(=O)Nc1ccc(N2CCOCC2)cc1	none
COc1ccc(C(=O)n2nc(C)cc2Nc2ccccc2)cc1	none
Cc1cc(C2(c3ccc(O)c(C)c3)C(=O)Nc3ccccc32)ccc1O	INS promoter act 127
COc1ccc(C(=O)N(C)c2c(C)n(C)n(-c3ccccc3)c2=O)cc1OC	none
COC(=O)c1ccc(NC(=O)COc2ccc(S(=O)(=O)NC(C)C)cc2)cc1	none
CCCN1C(=O)c2cccc3c(N4CCCCC4)ccc(c23)C1=O	INS promoter act 244.8
O=C(CCl)N(c1ccc(Cl)cc1)c1c[nH]c2ccccc12	INS promoter act 257
CCN(CC)C(=O)CSc1nnc(-c2cnccn2)n1-c1ccccc1	none
CCOC(=O)Cc1csc(NS(=O)(=O)c2ccc(SC)cc2)n1	none
CC(C(=O)N1CC2(C)CC1CC(C)(C)C2)N1C(=O)c2ccccc2C1=O (stereo not given)	none
COc1cc2c3c(c1OC)C1(C=CC(=NNC(N)=O)C=C1)CC3N(C(C)=O)CC2 (stereo not given)	none
COc1cc(OC)cc(-c2nnc(SCC(=O)N3CCOCC3)o2)c1	none
N#C/C(=C/c1ccc(N2CCCCC2)o1)C(=O)Nc1ccc2ccccc2c1	none
O=C(N/C=C/c1ccc(Cl)cc1)NCc1ccc(Cl)cc1	none
CC(=O)Nc1ccc(-c2cc3ccccc3o2)cc1	none
Cn1nc(C(=O)OCCN2C(=O)c3ccccc3C2=O)c2ccccc2c1=O	none
CCC(C)(C)NC(=O)C1CCN(S(=O)(=O)c2cccs2)CC1	INS promoter act active[fluoresces]
O=C1C2C(C(=O)N1/N=C/c1ccc(N3CCCCC3)o1)C1C=CC2C12CC2 (stereo not given)	none
COc1ccccc1/C=C/C(=O)N1CCCC1	none
CCn1c(SCc2nc3ccccc3[nH]2)nnc1-c1cccs1	none
Cc1ccc(C2OC(=O)c3ccccc32)cc1 (stereo not given)	none
CCc1c(C(=O)N2CCOCC2)csc1C	none
CCCCCC(=O)NNC(=S)NC(=O)c1ccc([N+](=O)[O-])cc1	none
O=S(=O)(c1ccc(Cl)c(NC(=S)Nc2cccc(O)c2)c1)N1CCOCC1	none
Cn1c(COc2ccccc2)nnc1SCc1nc2ccccc2[nH]1	none
COc1ccccc1-c1noc(-c2ccccc2C(=O)Nc2ccccc2)n1	none
Cc1ccc2[nH]c(O)c(N=NC(=O)C(C)n3cnc4ccccc4c3=O)c2c1 (stereo not given)	none
O=C(COc1ccc(S(=O)(=O)NC2CCCCC2)cc1Cl)NCc1ccc2c(c1)OCO2	INS promoter act 100
CN(C)CCOC(=O)Cc1ccc(Cl)cc1	none
C=CCn1c(CNC(=O)c2cccs2)nnc1SCC(=O)c1ccc(Br)cc1	INS promoter act 92
Cc1ccc(CC2S/C(=N/c3ccccn3)NC2=O)cc1 (stereo not given)	none
CCOC(=O)Cc1nnc2c(Nc3ccccc3F)nc3nonc3n12	none
Cc1cc(NC(=O)/C=C/c2cccc(Cl)c2)n(-c2nc3ccccc3[nH]2)n1	INS promoter act 300
CC1(C)Cc2c(cnn2-c2ccccc2)-c2c1c1ccccc1n2CC(O)CCl (stereo not given)	none
COc1ccc2c(C)cc(SCC#N)nc2c1	INS promoter act 167
CC(C)(C)c1ccc(Cn2nc(CC(=O)O)c3ccccc3c2=O)cc1	INS promoter act 272
O=S(=O)(NCC1OCCc2ccccc21)c1ccc(S(=O)(=O)N2CCOCC2)cc1 (stereo not given)	none
CC1=C(C(=O)OCc2ccccc2)C(c2ccccc2OC(F)F)NC(=O)N1 (stereo not given)	INS promoter act 300
O=c1cc(CN2CCN(c3ccc(F)cc3)CC2)c2cc3c(cc2o1)CCCC3	none
NC(=O)C1CCN(C(=O)OCc2ccccc2)CC1	none
